Results taken from ChEMBL document CHEMBL1135519, “Structure-activity relationships on phenylalanine-containing inhibitors of histone deacetylase: in vitro enzyme inhibition, induction of differentiation, and inhibition of proliferation in Friend leukemic cells” (J Med Chem, 2002).

Legend:
[1] = tested on: Friend leukemia cell line; test: Tested […] for the inhibition of proliferation of friend leukemic cells; format: functional; settings: Mus musculus
Outline: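 MEL DS19 murine erythroleukemia (Friend) cells, log phase, kept in DMEM with 10% FBS and penicillin/streptomycin at 37 °C in 5% CO2. Seeded at 4 × 10⁴ cells/well with serial compound dilutions; screened at 10 and 50 µM, then dose-response. DMSO at 0.1% in controls. Cells counted by Casy counter after 72 h. Proliferation given as percent of solvent control.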

Histone deacetylase HD2 = biological target: T1, Histone deacetylase HD2 (Zea mays, UniProt Q94F81); test: Inhibition of in vitro enzyme activity measured in a highly purified maize Histone deacetylase 2 preparation
T1 sequence (Q94F81 whole entry): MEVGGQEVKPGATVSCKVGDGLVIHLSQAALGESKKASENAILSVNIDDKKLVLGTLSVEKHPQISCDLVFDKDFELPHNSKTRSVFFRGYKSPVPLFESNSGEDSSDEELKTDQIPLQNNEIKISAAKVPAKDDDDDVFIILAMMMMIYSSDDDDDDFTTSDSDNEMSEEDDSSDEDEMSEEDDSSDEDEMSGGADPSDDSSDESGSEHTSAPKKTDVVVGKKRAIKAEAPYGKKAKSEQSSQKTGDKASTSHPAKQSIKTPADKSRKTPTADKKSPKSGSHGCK

Histone deacetylase = test: Inhibition of in vitro enzyme activity measured in partially purified rat liver Histone deacetylase preparation; format: tissue-based

| SMILES | IC50 [1] | IC50 (Histone deacetylase HD2) | IC50 (Histone deacetylase) |
| --- | --- | --- | --- |
| O=C(CCCCCCC(=O)N[C@@H](Cc1cccc2ccccc12)C(=O)NCCc1ccccc1)NO | 15000 nM | 35 nM | 310 nM |
| COC(=O)[C@H](Cc1ccccc1)NC(=O)CCCCCCC(=O)NO | 15000 nM | 500 nM | 800 nM |
| COC(=O)[C@@H](Cc1ccccc1)NC(=O)CCCCCCC(=O)NO | 28000 nM | 760 nM | 880 nM |
| COC(=O)[C@H](Cc1ccc(-c2ccccc2)cc1)NC(=O)CCCCCCC(=O)NO | 840 nM | 210 nM | 290 nM |
| COC(=O)[C@H](Cc1cccc2ccccc12)NC(=O)CCCCCCC(=O)NO | 22000 nM | 360 nM | 130 nM |
| O=C(CCCCCCC(=O)Nc1ccccc1)NO [VORINOSTAT] | 990 nM | 1000 nM |  |
| COC(=O)[C@H](Cc1cccs1)NC(=O)CCCCCCC(=O)NO | 5900 nM | 700 nM | 410 nM |
| CC(/C=C/C(=O)NO)=C\[C@@H](C)C(=O)c1ccc(N(C)C)cc1 [TRICHOSTATIN] | 40 nM |  |  |
| O=C(CCCCCCC(=O)N[C@@H](Cc1ccccc1)C(=O)NCc1ccccc1)NO | 69000 nM | 140 nM | 460 nM |
| COC(=O)[C@H](Cc1ccc(OC)cc1)NC(=O)CCCCCCC(=O)NO | 11000 nM | 250 nM | 800 nM |
| COC(=O)[C@H](Cc1c[nH]c2ccccc12)NC(=O)CCCCCCC(=O)NO | 13000 nM | 120 nM | 320 nM |
| COC(=O)[C@H](Cc1ccc2ccccc2c1)NC(=O)CCCCCCC(=O)NO | 5200 nM | 40 nM | 510 nM |
| NC(=O)[C@H](Cc1ccccc1)NC(=O)CCCCCCC(=O)NO | 64000 nM | 1100 nM | 840 nM |
| O=C(CCCCCCC(=O)NO)NO [SUBEROHYDROXAMIC ACID] |  | 320 nM | 1150 nM |
| O=C(CCCCCCC(=O)N[C@@H](Cc1ccccc1)C(=O)NCCCc1ccccc1)NO | 58000 nM | 380 nM | 1010 nM |
| O=C(CCCCCCC(=O)N[C@@H](Cc1ccccc1)C(=O)Nc1ccccc1)NO | 15000 nM |  | 790 nM |
| O=C(CCCCCCC(=O)N[C@@H](Cc1ccccc1)C(=O)N1CCCC1)NO | > 100000 nM | 520 nM | 330 nM |
| COC(=O)[C@H](Cc1ccc([N+](=O)[O-])cc1)NC(=O)CCCCCCC(=O)NO | 35000 nM | 850 nM | 1340 nM |
| O=C(CCCCCCC(=O)N[C@H](Cc1ccccc1)C(=O)NCCc1ccccc1)NO | 76000 nM | 340 nM | 390 nM |
| O=C(CCCCCCC(=O)N[C@@H](Cc1ccccc1)C(=O)NCCc1ccccc1)NO | 72000 nM | 330 nM | 260 nM |
| COC(=O)[C@@H](NC(=O)CCCCCCC(=O)NO)C(C)C | 6200 nM | 900 nM | 380 nM |
| O=C(CCCCCCC(=O)N[C@H](Cc1ccccc1)C(=O)O)NO | > 100000 nM | 750 nM | 1540 nM |
